Measured values taken from ChEMBL document CHEMBL4177701, “A novel series of enoyl reductase inhibitors targeting the ESKAPE pathogens, Staphylococcus aureus and Acinetobacter baumannii” (Bioorg Med Chem, 2018).
Converted amounts (≈) assume the structure as drawn. The source made the active and inactive calls. The calls are words filed in the database; no cut-off is given here.

Columns and labels:
[1] = test system: Staphylococcus aureus; assay: Antibacterial activity against Staphylococcus aureus RN4220 by microbroth dilution method; type: functional
Procedure, shortened: (§1)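 Broth microdilution MIC; reported value is mean of at least two runs, within two-fold experimental uncertainty.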

[2] = test system: Staphylococcus aureus; assay: Antibacterial activity against Staphylococcus aureus RN4220 over-expressing FabI by microbroth dilution method; type: functional; procedure, shortened: as §1
[3] = molecular target: T1, Enoyl-[acyl-carrier-protein] reductase [NADPH] FabI (Staphylococcus aureus) (UniProt Q6GI75); assay: Binding affinity to Staphylococcus aureus subsp. aureus Rosenbach ATCC 43300 FabI by SPR assay
T1 sequence (whole entry): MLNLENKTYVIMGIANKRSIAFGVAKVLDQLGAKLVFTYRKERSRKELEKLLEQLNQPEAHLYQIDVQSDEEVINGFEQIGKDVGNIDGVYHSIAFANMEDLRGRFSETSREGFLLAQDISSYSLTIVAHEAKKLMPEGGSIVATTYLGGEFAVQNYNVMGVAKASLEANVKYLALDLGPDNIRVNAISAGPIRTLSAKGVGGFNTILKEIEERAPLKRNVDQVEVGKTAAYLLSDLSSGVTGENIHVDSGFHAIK

[4] = test system: Escherichia coli; assay: Antibacterial activity against Escherichia coli BW25113 mutant by microbroth dilution method; type: functional; procedure, shortened: as §1
[5] = test system: Staphylococcus aureus; assay: Antibacterial activity against methicillin-resistant Staphylococcus aureus subsp. aureus Rosenbach ATCC 43300 by microbroth dilution method; type: functional; procedure, shortened: as §1
[6] = Competitive inhibition of Acinetobacter baumannii 2208 ATCC 19606 FabI using crotonyl-CoA as substrate in presence of NADPH/NADH after 10 mins by fluorescence assay; set-up: species or system Acinetobacter baumannii ATCC 19606 = CIP 70.34 = JCM 6841
[7] = molecular target: T2, Enoyl-[acyl-carrier-protein] reductase [NADPH] FabI (Staphylococcus aureus, UniProt Q6GI75); assay: Competitive inhibition of Staphylococcus aureus subsp. aureus Rosenbach ATCC 43300 FabI using crotonyl-CoA as substrate in presence of NADPH/NADH after 10 mins by fluorescence assay
T2 sequence (Q6GI75 whole entry): T1 sequence (whole entry)

[8] = Inhibition of Acinetobacter baumannii 2208 ATCC 19606 FabI using crotonyl-CoA as substrate in presence of NADPH/NADH after 10 mins by fluorescence assay; set-up: species or system Acinetobacter baumannii ATCC 19606 = CIP 70.34 = JCM 6841
Procedure, shortened: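 AbFabI, 200 nM, in 50 mM MES/100 mM NaCl with 200 μM NADH, 0.1 mg/mL BSA and 0.01% triton. Reaction started with 300 μM crotonyl-CoA. NADH fluorescence read at 340/460 nm. Compounds tested at 0.4 nM–200 μM. Initial 10-min slopes were compared with a DMSO no-compound control. At least two independent experiments, each in duplicate; two-fold uncertainty.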

[9] = test system: Acinetobacter baumannii; assay: Antibacterial activity against Acinetobacter baumannii 2208 ATCC 19606 by microbroth dilution method; type: functional; settings: ATCC 19606 = CIP 70.34 = JCM 6841 2208
Procedure, shortened: (§2)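 Microbroth dilution MIC; each value is the mean of at least two runs, within two-fold experimental uncertainty.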

[10] = test system: Escherichia coli; assay: Antibacterial activity against Escherichia coli BW25113 harboring TolC deletion mutant by microbroth dilution method; type: functional; procedure, shortened: as §1
[11] = test system: Acinetobacter baumannii ATCC 19606 = CIP 70.34 = JCM 6841; assay: Binding affinity to Acinetobacter baumannii 2208 ATCC 19606 FabI by SPR assay
[12] = test system: Acinetobacter baumannii; assay: Synergistic antibacterial activity against Acinetobacter baumannii 2208 ATCC 19606 assessed as colistin MIC by checkerboard method; type: functional; settings: ATCC 19606 = CIP 70.34 = JCM 6841 2208
[13] = molecular target: T2, Enoyl-[acyl-carrier-protein] reductase [NADPH] FabI; assay: Inhibition of Staphylococcus aureus subsp. aureus Rosenbach ATCC 43300 FabI using crotonyl-CoA as substrate in presence of NADPH/NADH after 10 mins by fluorescence assay
Procedure, shortened: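 SaFabI enzyme, 300 nM, in 50 mM MES/100 mM NaCl with 200 μM NADPH, 0.1 mg/mL BSA, 0.01% triton; started with 400 μM crotonyl-CoA. NADPH fluorescence at 340/460 nm. Compounds 0.4 nM–200 μM. Slopes over first 10 min compared with DMSO control for % inhibition. At least two independent experiments, each in duplicate. Two-fold experimental uncertainty.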

[14] = test system: Acinetobacter baumannii; assay: Synergistic antibacterial activity against Acinetobacter baumannii 2208 ATCC 19606 in presence of colistin by checkerboard method; type: functional; settings: ATCC 19606 = CIP 70.34 = JCM 6841 2208
[15] = test system: Acinetobacter baumannii; assay: Synergistic antibacterial activity against Acinetobacter baumannii 2208 ATCC 19606 assessed as fractional inhibitory concentration in presence of colistin by checkerboard method; type: functional, ATCC 19606 = CIP 70.34 = JCM 6841 2208
[16] = test system: Staphylococcus aureus; assay: Antibacterial activity against Staphylococcus aureus Newman by microbroth dilution method; type: functional; procedure, shortened: as §2

| SMILES | Activity [1] | Activity [2] | Activity [3] | MIC [4] [µg/mL] | MIC [5] [µg/mL] | MIC [2] [µg/mL] | Ki [6] [µM] | Ki [7] [µM] | IC50 [8] [µM] | MIC [9] [µg/mL] | MIC [10] [µg/mL] | Activity [11] | MIC [12] [µg/mL] | IC50 [13] [µM] | MIC [14] [µg/mL] | FIC [15] | MIC [16] | MIC [1] [µg/mL] |
| --- | --- | --- | --- | --- | --- | --- | --- | --- | --- | --- | --- | --- | --- | --- | --- | --- | --- | --- |
| CC[C@H]1OC(=O)[C@H](C)[C@@H](O[C@H]2C[C@@](C)(OC)[C@@H](O)[C@H](C)O2)[C@H](C)[C@@H](O[C@@H]2O[C@H](C)C[C@H](N(C)C)[C@H]2O)[C@](C)(O)C[C@@H](C)C(=O)[C@H](C)[C@@H](O)[C@]1(C)O | Active | Active |  |  |  |  |  |  |  |  |  |  |  |  |  |  |  |  |
| CN(C)[C@@H]1C(O)=C(C(N)=O)C(=O)[C@@]2(O)C(O)=C3C(=O)c4c(O)cccc4[C@@](C)(O)[C@H]3C[C@@H]12 | Active | Active |  |  |  |  |  |  |  |  |  |  |  |  |  |  |  |  |
| CN[C@@H]1[C@H](O[C@H]2[C@H](O[C@H]3[C@H](O)[C@@H](O)[C@H](N=C(N)N)[C@@H](O)[C@@H]3N=C(N)N)O[C@@H](C)[C@]2(O)C=O)O[C@@H](CO)[C@H](O)[C@H]1O | Active | Active |  |  |  |  |  |  |  |  |  |  |  |  |  |  |  |  |
| O=C(N[C@H](CO)[C@H](O)c1ccc([N+](=O)[O-])cc1)C(Cl)Cl | Active | Active |  |  |  |  |  |  |  |  |  |  |  |  |  |  |  |  |
| CC(=O)Nc1ccc(/C=C/C(=O)N2CCC(c3ccc4c(c3)OCO4)C2)cn1 (racemic) |  |  | Active | > 200 | > 200 | > 200 | 4.3 | 0.4 | 8.5 | > 200 | > 200 | Active | 1.56 |  |  |  |  |  |
| CC(C)S(=O)(=O)c1ccc(CC(=O)N2CCC(c3ccc4c(c3)OCO4)C2)cc1 (racemic) |  |  | Active | > 200 | > 200 | > 200 | > 50 | > 37.1 | > 100 | > 200 |  | Active |  | > 100 |  |  |  |  |
| O=C(Cc1ccccc1Cl)N1CCC(c2nccs2)C1 (racemic) |  |  | Active | > 100 | 100 (≈ 326 µM) | > 200 | 7 | 2.2 | 14 | > 200 | > 100 | Active | 0.39 |  | 50 | 0.75 | 163 µM |  |
| O=C(Cc1c(F)cccc1F)N1CCC(c2ccc3c(c2)OCO3)C1 (racemic) |  |  | Active | > 200 | > 200 | > 200 | 27 | 0.9 | 54 | > 200 |  | Active |  |  |  |  |  |  |
| CC(=O)Nc1ccc(CC(=O)N2CCC(c3nccs3)C2)cc1 (racemic) |  |  | Active | > 200 | > 200 | > 200 | > 50 | > 37.1 | > 100 | > 200 |  | Active |  | > 100 |  |  |  |  |
| CC(=O)Nc1ccc(/C=C/C(=O)N2CCC(c3nccs3)C2)cn1 (racemic) |  |  | Active | > 200 | > 200 |  | 10 | 1.7 | 20 | > 200 | > 200 | Active | 0.39 |  | 100 | 1 | > 200 µg/mL | > 200 |
| COc1ccc(C2CCN(C(=O)Cc3ccccc3Cl)C2)cc1 (racemic) |  |  | Active |  | > 200 |  | > 100 | 4.6 | > 200 | > 200 | > 200 | Active |  |  |  |  |  | > 200 |
| CC(=O)Nc1ccc(/C=C/C(=O)N2CCC(c3ccccc3)C2)cn1 (racemic) |  |  | Active |  | > 200 | > 200 | 0.2 | 0.4 | 0.47 | > 200 | 12.5 (≈ 37.3 µM) | Active | 3.1 |  |  |  | > 200 µg/mL | > 200 |
| COc1ccccc1C1CCN(C(=O)Cc2ccccc2F)C1 (racemic) |  |  | Active | > 200 | 100 (≈ 319 µM) | 100 (≈ 319 µM) | 1.1 | 1.7 | 2.1 | > 200 |  | Active |  |  |  |  | 160 µM | 50 (≈ 160 µM) |
| COc1ccccc1C1CCN(C(=O)Cc2cccc(F)c2F)C1 (racemic) |  |  | Active | > 200 | 100 (≈ 302 µM) | > 200 | 3.7 | 1.1 | 7.4 | > 200 |  | Active |  |  |  |  | 100 µg/mL | 100 (≈ 302 µM) |
| COc1ccccc1C1CCN(C(=O)Cc2ccc(NC(C)=O)cc2)C1 (racemic) |  |  | Active | > 200 | > 200 | > 200 | > 50 | > 37.1 | > 100 | > 200 |  | Active |  | > 100 |  |  |  |  |
| COc1ccccc1C1CCN(C(=O)/C=C/c2ccc(NC(C)=O)cc2)C1 (racemic) |  |  | Active | > 200 | > 200 | > 200 | > 50 | > 37.1 | > 100 | > 200 |  | Active |  | > 100 |  |  |  |  |
| CC(=O)Nc1ccc(CC(=O)N2CCC(c3ccccc3)C2)cc1 (racemic) |  |  | Active |  | > 200 | > 200 | > 50 | > 37.1 | > 100 | > 200 | > 200 | Active |  | > 100 |  |  |  |  |
| O=C(Cc1ccccc1F)N1CCC(c2ccc3c(c2)OCO3)C1 (racemic) |  |  | Active | > 200 | > 200 | > 200 | 16 | 1 | 32 | > 200 |  | Active |  |  |  |  |  |  |
| COc1ccc(C2CCN(C(=O)/C=C/c3ccc(NC(C)=O)nc3)C2)cc1 (racemic) |  |  | Active | > 200 |  | > 200 | > 100 | 1.3 | > 200 | > 200 |  | Active |  | 3.6 |  |  |  |  |
| COc1ccc(C2CCN(C(=O)Cc3ccc(NC(C)=O)cc3)C2)cc1 (racemic) |  |  | Active | > 200 | > 200 | > 200 | > 50 | > 37.1 | > 100 | > 200 |  | Active |  | > 100 |  |  |  |  |
| CC(=O)Nc1ccc(/C=C/C(=O)N2CCC(c3ccccn3)C2)cn1 (racemic) |  |  | Active | > 200 | > 200 |  | 3.6 | 10.5 | 7.1 | > 200 | > 200 | Active | 0.39 |  | 100 | 1 | > 200 µg/mL | > 200 |
| O=C(Cc1cccc(F)c1F)N1CCC(c2ccc3c(c2)OCO3)C1 (racemic) |  |  | Active | > 200 | > 200 |  | 6.9 | 2 | 13.7 | > 200 |  | Active |  |  |  |  |  | > 200 |
| CC(=O)Nc1ccc(CC(=O)N2CCC(c3ccc4c(c3)OCO4)C2)cc1 (racemic) |  |  | Active | > 200 | > 200 | > 200 | > 50 | > 37.1 | > 100 | > 200 |  | Active |  | > 100 |  |  |  |  |
